Data taken from ChEMBL document CHEMBL3813661, “Humudifucol and Bioactive Prenylated Polyphenols from Hops (Humulus lupulus cv. "Cascade")” (J Nat Prod, 2016).

Tests used:
[1] = molecular target: T1, Polyunsaturated fatty acid 5-lipoxygenase (Homo sapiens, UniProt P09917); assay: Inhibition of recombinant human 5-LO expressed in Escherichia coli MV1190 cells preincubated for 10 mins followed by addition of arachidonic acid as substrate measured after 10 mins by RP-HPLC method
T1 sequence (P09917 whole entry): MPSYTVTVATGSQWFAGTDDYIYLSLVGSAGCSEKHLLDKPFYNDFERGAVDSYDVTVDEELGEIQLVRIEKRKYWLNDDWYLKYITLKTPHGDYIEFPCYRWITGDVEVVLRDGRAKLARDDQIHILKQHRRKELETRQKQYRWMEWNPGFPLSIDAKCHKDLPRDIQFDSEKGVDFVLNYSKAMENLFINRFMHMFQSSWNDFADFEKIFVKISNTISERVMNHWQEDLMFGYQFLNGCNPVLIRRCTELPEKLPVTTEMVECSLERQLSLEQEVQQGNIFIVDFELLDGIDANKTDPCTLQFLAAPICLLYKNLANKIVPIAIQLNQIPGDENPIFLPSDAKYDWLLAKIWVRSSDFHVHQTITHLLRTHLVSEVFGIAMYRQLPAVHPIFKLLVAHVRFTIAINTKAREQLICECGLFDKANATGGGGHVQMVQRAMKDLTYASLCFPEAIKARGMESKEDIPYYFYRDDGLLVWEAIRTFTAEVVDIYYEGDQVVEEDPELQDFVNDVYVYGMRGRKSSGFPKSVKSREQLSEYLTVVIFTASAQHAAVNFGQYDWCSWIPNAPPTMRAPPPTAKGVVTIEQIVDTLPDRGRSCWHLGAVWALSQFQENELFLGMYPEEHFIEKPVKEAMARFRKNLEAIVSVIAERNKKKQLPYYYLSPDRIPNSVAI
In short: (§1)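 Recombinant human 5-LO expressed at 27 °C in E. coli MV1190 and partially purified from the 40000g supernatant on ATP-agarose. Enzyme taken up in PBS with 1 mM EDTA plus 1 mM ATP and preincubated with compound on ice 10 min. After 30 s at 37 °C, 2 mM CaCl2 and 20 μM AA added for 10 min. Stopped with methanol, products measured by RP-HPLC. Mean ± SEM, 3–4 experiments.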

[2] = molecular target: T2, Polyunsaturated fatty acid 5-lipoxygenase (Homo sapiens) (UniProt P09917); assay: Inhibition of recombinant human 5-LO expressed in Escherichia coli MV1190 cells assessed as residual activity preincubated for 10 mins followed by addition of arachidonic acid as substrate measured after 10 mins by RP-HPLC method relative to control; in short: as §1
T2 sequence (whole entry): T1 sequence (P09917 whole entry)

[3] = molecular target: T1, Polyunsaturated fatty acid 5-lipoxygenase; assay: Inhibition of 5-LO in human polymorphonuclear leukocytes preincubated for 10 mins followed by addition of arachidonic acid as substrate measured after 10 mins by HPLC method; format: cell-based
[4] = molecular target: T3, Prostaglandin E synthase (Homo sapiens) (UniProt O14684); assay: Inhibition of mPGES-1 in microsomes of IL1-beta induced human A549 cells assessed as PGE2 formation by measuring enzyme residual activity at 10 uM preincubated for 15 mins followed by addition of PGH2 as substrate measured after 1 min by RP-HPLC method relative to control
T3 sequence (whole entry): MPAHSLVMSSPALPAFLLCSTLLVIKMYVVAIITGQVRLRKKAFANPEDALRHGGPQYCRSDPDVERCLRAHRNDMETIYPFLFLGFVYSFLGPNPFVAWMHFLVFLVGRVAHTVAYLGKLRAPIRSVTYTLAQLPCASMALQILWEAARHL
In short: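 Microsomes from A549 cells stimulated with IL-1β (1 ng/mL) for 48 h, diluted in 0.1 M potassium phosphate pH 7.4 with 2.5 mM glutathione. Compound or vehicle added for 15 min at 4 °C, then 20 μM PGH2 for 1 min at 4 °C. Stopped with FeCl2/citric acid containing 11β-PGE2. PGE2 measured by solid-phase extraction and RP-HPLC. Residual activity as % of control, mean ± SEM, 3–4 experiments.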

[5] = molecular target: T2, Polyunsaturated fatty acid 5-lipoxygenase (Homo sapiens); assay: Inhibition of 5-LO in human polymorphonuclear leukocytes assessed as residual activity at 10 uM preincubated for 10 mins followed by addition of arachidonic acid as substrate measured after 10 mins by HPLC method relative to control; format: cell-based

For CC(C)=CCC1=C2O[C@@H](C(C)(C)O)C[C@@]2(O)C(=O)C(C(=O)CC(C)C)=C1O, the IC50 ([1]; read-out: IC50) was over 10 µM, the Activity [2] was 90.8% and the IC50 [3] was “Not Active”. The Activity [4] was 52.7%.

In the case of CC(C)=CCc1c(O)cc(O)c2c1O[C@H](c1ccc(O)cc1)CC2=O, the IC50 ([1]; read-out: IC50) is reported as over 10 µM, the Activity [2] is reported as 66.7% and the IC50 ([3]; read-out: IC50) is reported as over 10 µM. It also gave an Activity [5] of 87.5% and an Activity [4] of 56.5%.

COc1cc(O)c(CC=C(C)C)c(O)c1C(=O)/C=C/c1ccc(O)cc1 [XANTHOHUMOL] was tested, and the IC50 ([1]; read-out: IC50) was 2.1 µM, the IC50 ([3]; read-out: IC50) was 2.9 µM and the Activity [4] was 32.3%.

In the case of CC(C)=CCC1(O)C(=O)C(CC=C(C)C)(CC=C(C)C)C(=O)C(C(=O)C(C)C)=C1O (stereo not drawn), the IC50 ([1]; read-out: IC50) is reported as 5.9 µM, the IC50 ([3]; read-out: IC50) is reported as over 10 µM and the Activity [5] is reported as 57.5%. It also gave an Activity [4] of 32.8%.

COc1cc2c(c(O)c1C(=O)/C=C/c1ccc(O)cc1)C=CC(C)(C)O2 [XANTHOHUMOL C] showed an IC50 ([1]; read-out: IC50) of over 10 µM, an Activity [2] of 58% and an IC50 ([3]; read-out: IC50) of over 10 µM. The Activity [5] was 56.8% and the Activity [4] was 35.3%.

Molecule CC(C)=CCC1=C(O)[C@](O)(CC=C(C)C)C(=O)C(C(=O)CC(C)C)=C1O has an IC50 ([1]; read-out: IC50) of 9.3 µM, an IC50 ([3]; read-out: IC50) of over 10 µM and an Activity [5] of 63.1%. The Activity [4] was 49.7%.

In the case of CC(C)=CCc1c(O)cc(O)c(-c2c(O)cc(O)c(CC=C(C)C)c2O)c1O, the IC50 [1] is reported as “Not Active”, the IC50 [3] is reported as “Not Active” and the Activity [4] is reported as 40.2%.
